{"data": "Assay results of several laboratories", "target": "Calcium/calmodulin-dependent protein kinase type II subunit delta (CAMK2D, Homo sapiens, UniProt Q13557)"}
{"SMILES": "c1cnn2ncc(-c3ccnc(N4CCC45COC5)n3)c2c1", "test": "binding", "conditions": "1 µM", "remaining binding [%]": 83}
{"SMILES": "CS(=O)(=O)c1cc(C2(NC(=O)c3cncc4c3cnn4-c3ccc(F)cc3)CC2)ccn1", "test": "cell-free assay, competition with immobilised ligand", "conditions": "1 µM", "remaining binding [%]": 76}
{"SMILES": "Nc1ncc2c(n1)-c1c([nH]c3ccc(C#CC4CC4)cc13)CCCC2", "test": "binding, competition with immobilised ligand", "conditions": "1 µM", "remaining binding [%]": 95}
{"SMILES": "c1cncc(-c2cccc(Nc3nccc(NC4CCCCC4)n3)c2)c1", "test": "binding, competition with immobilised ligand", "conditions": "10 µM", "remaining binding [%]": 92}
{"SMILES": "O=C(c1ccc(Nc2ncc(Cl)c(-c3ccc(Cl)s3)n2)cc1)N1CCC(N2CCCC2)CC1", "test": "binding, competition with immobilised ligand", "conditions": "1 µM", "remaining binding [%]": 75}
{"SMILES": "Cc1cnn2ncc(-c3ccnc(N(C)C)n3)c2c1", "test": "binding", "conditions": "1 µM", "remaining binding [%]": 78}
{"SMILES": "C=CC(=O)N1CCC(C(=O)NCC(=O)N2CCN(c3nc(-c4cnc(N)nc4C(F)F)nc(N4CCOCC4)n3)CC2)CC1", "test": "binding, competition with immobilised ligand", "conditions": "1 µM", "remaining binding [%]": 100}
{"SMILES": "C[C@H]1CCN(c2nccc(-c3cnn4ncccc34)n2)C1", "test": "binding", "conditions": "1 µM", "remaining binding [%]": 94}
{"SMILES": "CNC(=O)c1ccc(Nc2ncc(C(F)(F)F)c(NCc3nccnc3N(C)S(C)(=O)=O)n2)cc1", "test": "cell-free assay, competition with immobilised ligand", "conditions": "0.1 µM", "remaining binding [%]": 83}
{"SMILES": "O=C(NCC1CCOCC1)c1n[nH]cc1NC(=O)c1c(F)cccc1F", "test": "binding, competition with immobilised ligand", "conditions": "1 µM", "remaining binding [%]": 89}
{"SMILES": "O=C(NCCCN1CCOCC1)c1ccc(Nc2ncc(Cl)c(-c3ccc(Cl)s3)n2)cc1", "test": "binding, competition with immobilised ligand", "conditions": "1 µM", "remaining binding [%]": 83}
{"SMILES": "COc1cnc(Nc2cccc(S(N)(=O)=O)c2)nc1N1CCN(c2ccccc2)CC1", "test": "binding, competition with immobilised ligand", "conditions": "1 µM", "remaining binding [%]": 92}
{"SMILES": "CN(c1ccnc(CNc2nc(Nc3ccc4c(c3)CC(=O)N4)ncc2C(F)(F)F)n1)S(C)(=O)=O", "test": "cell-free assay, competition with immobilised ligand", "conditions": "1 µM", "remaining binding [%]": 100}
{"SMILES": "CNC(=O)[C@@H]1CC[C@@H](n2c(-c3ccc4cnccc4c3)nc3ccc(C(=O)NCc4cccc(C(N)=O)c4)cc32)C1", "test": "binding, competition with immobilised ligand", "conditions": "1 µM", "remaining binding [%]": 87}
{"SMILES": "N[C@H]1CCN(c2nccc(-c3cnn4ncccc34)n2)C1", "test": "binding", "conditions": "1 µM", "remaining binding [%]": 100}
{"SMILES": "CCS(=O)(=O)c1cc2cc(C[C@@](O)(CC(C)(C)c3ccc(F)cc3C(N)=O)C(F)(F)F)[nH]c2cn1", "test": "cell-free assay, competition with immobilised ligand", "conditions": "1 µM", "remaining binding [%]": 81}
{"SMILES": "F[C@@H]1CCN(c2nccc(-c3cnn4ncccc34)n2)C1", "test": "binding", "conditions": "1 µM", "remaining binding [%]": 100}
{"SMILES": "Cn1nc(C(F)(F)F)cc1-c1cnc(N2CCc3cc(S(=O)(=O)Nc4c(F)cc(Cl)cc4F)cc(N4CCCC4=O)c32)nc1", "test": "cell-free assay, competition with immobilised ligand", "conditions": "1 µM", "remaining binding [%]": 99}
{"SMILES": "CN(C)c1nccc(-c2cnn3ncccc23)n1", "test": "binding", "conditions": "1 µM", "remaining binding [%]": 100}
{"SMILES": "Cc1cnc(Nc2ccc(C(=O)N3CCC(N4CCCC4)CC3)cc2)nc1-c1cc2ccccc2s1", "test": "binding, competition with immobilised ligand", "conditions": "1 µM", "remaining binding [%]": 73}
{"SMILES": "C[C@H](c1cccc(C#N)c1)n1cc(Cl)cc(C(N)=O)c1=N", "test": "cell-free assay, competition with immobilised ligand", "conditions": "1 µM", "remaining binding [%]": 100}
{"SMILES": "C[C@@H](c1ccc(-n2cnc3c(N)ncnc32)cc1)N1CCc2nn(C)c(Cc3ccccc3)c2C1=O", "test": "binding, competition with immobilised ligand", "conditions": "0.1 µM", "remaining binding [%]": 93}
